ChEMBL document CHEMBL1649503, “Alkoxyalkyl esters of 9-(s)-(3-hydroxy-2-phosphonomethoxypropyl) adenine are potent and selective inhibitors of hepatitis B virus (HBV) replication in vitro and in HBV transgenic mice in vivo” (Antimicrob Agents Chemother, 2009)

What was measured:
Liver [1] = test: AUC in Swiss-Webster mouse liver assessed per gram of tissue at 10 mg/kg, po after 24 hrs; type: ADME, organism-based; set-up: time < 24 hr, dose 10 mg/kg, route oral; details: in vivo
Method in brief: (§1)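 Female Swiss-Webster mice (about 25 g) each got a single 10 mg/kg dose of the 14C-labeled (8-14C) ester (50 mCi/mmol) in 0.7% saline, by oral gavage or ip injection. Blood was taken at 1, 3, 6, 12 and 24 h, and liver, spleen, kidney, lung, heart and brain were excised, washed and weighed. Radioactivity was measured by scintillation counting as µM plasma equivalents or nmol/g tissue, mean of three per time point.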

Mus musculus [2] = test: Toxicity in transgenic mouse at 10 mg/kg, po assessed as morbidity after 7 days; type: organism-based; set-up: dose 10 mg/kg, route oral; details: in vivo, 168 h
[3] = Tmax in Swiss-Webster mouse liver at 10 mg/kg, ip after 24 hrs; type: ADME, organism-based; set-up: dose 10 mg/kg, route intraperitoneal; method in brief: as §1
Hepatitis B virus [4] = test: Antiviral activity against HBV harboring RNA polymerase M204I mutant gene infected in human HuH7 cells assessed as decrease in viral transient transfection after 5 days; details: Huh-7, 5 days
HepG2 [5] = test: Drug metabolism in human HepG2 cells assessed as HPMPApp uptake at 10 uM after 24 hrs; type: ADME, cell-based; details: hepg2, 24 h
Method in brief: (§2)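 Nearly confluent HepG2 flasks got 14C-labeled drug (final 10 µM, 50 mCi/mmol) for 24 h. Cells were washed with cold PBS, lysed in water by two freeze-thaw cycles and sonication, then extracted with cold TCA (8% final) and centrifuged at 4°C. Supernatant was counted and analyzed by SAX ion-exchange HPLC, with metabolites assigned by retention versus reference standards.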

Spleen [6] = test: AUC in Swiss-Webster mouse spleen assessed per gram of tissue at 10 mg/kg, po after 24 hrs; type: ADME, organism-based; set-up: time < 24 hr, dose 10 mg/kg, route oral; details: in vivo; method in brief: as §1
Kidney [7] = test: AUC in Swiss-Webster mouse kidney assessed per gram of tissue at 10 mg/kg, po after 24 hrs; type: ADME, organism-based; set-up: time < 24 hr, dose 10 mg/kg, route oral; details: in vivo; method in brief: as §1
HepG2 [8] = test: Drug metabolism in human HepG2 cells assessed as unidentified metabolite uptake at 10 uM after 24 hrs; type: ADME, cell-based; details: hepg2, 24 h; method in brief: as §2
[9] = Tmax in Swiss-Webster mouse lung at 10 mg/kg, ip after 24 hrs; type: ADME, organism-based; set-up: dose 10 mg/kg, route intraperitoneal
Method in brief: (§3)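 Female Swiss-Webster mice (about 25 g) got one 10 mg/kg dose of the 8-14C-labeled ester (50 mCi/mmol) in 0.7% saline, by oral gavage or intraperitoneal injection. Blood was taken at 1, 3, 6, 12 and 24 h. Liver, spleen, kidney, lung, heart and brain were excised, washed and weighed. Drug plus metabolites were measured by liquid scintillation as µM plasma equivalents or nmol/g tissue. Each time point is the mean of three replicates.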

Brain [10] = test: AUC in Swiss-Webster mouse brain assessed per gram of tissue at 10 mg/kg, ip after 24 hrs; type: ADME, organism-based; set-up: time < 24 hr, dose 10 mg/kg, route intraperitoneal; details: in vivo; method in brief: as §1
[11] = Cmax in Swiss-Webster mouse plasma assessed per gram of tissue at 10 mg/kg, po after 24 hrs; type: ADME, organism-based; set-up: dose 10 mg/kg, route oral; method in brief: as §1
Liver [12] = test: Cmax in Swiss-Webster mouse liver assessed per gram of tissue at 10 mg/kg, po after 24 hrs; type: ADME, organism-based; set-up: dose 10 mg/kg, route oral; details: in vivo; method in brief: as §1
[13] = Tmax in Swiss-Webster mouse kidney at 10 mg/kg, ip after 24 hrs; type: ADME, organism-based; set-up: dose 10 mg/kg, route intraperitoneal; method in brief: as §1
[14] = Tmax in Swiss-Webster mouse spleen at 10 mg/kg, ip after 24 hrs; type: ADME, organism-based; set-up: dose 10 mg/kg, route intraperitoneal; method in brief: as §3
Hepatitis B virus [15] = test: Antiviral activity against HBV harboring RNA polymerase N236T mutant gene infected in human HuH7 cells assessed as decrease in viral transient transfection […]; type: functional, organism-based; details: Huh-7
Method in brief: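 Lamivudine- and adefovir-resistant HBV mutants introduced into Huh7 cells by transient transfection. Compounds were tested in a 5-day assay.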

[16] = Tmax in Swiss-Webster mouse lung at 10 mg/kg, po after 24 hrs; type: ADME, organism-based; set-up: dose 10 mg/kg, route oral; method in brief: as §3
Liver [17] = test: AUC in Swiss-Webster mouse liver assessed per gram of tissue at 10 mg/kg, ip after 24 hrs; type: ADME, organism-based; set-up: time < 24 hr, dose 10 mg/kg, route intraperitoneal; details: in vivo; method in brief: as §1
Brain [18] = test: Cmax in Swiss-Webster mouse brain assessed per gram of tissue at 10 mg/kg, ip after 24 hrs; type: ADME, organism-based; set-up: dose 10 mg/kg, route intraperitoneal; details: in vivo; method in brief: as §1
Hepatitis B virus [19] = test: Antiviral activity against HBV harboring RNA polymerase L180M/M204V mutant gene infected in human HuH7 cells assessed as decrease in viral transient transfection after 5 days; details: Huh-7, 5 days
Heart [20] = test: AUC in Swiss-Webster mouse heart assessed per gram of tissue at 10 mg/kg, ip after 24 hrs; type: ADME, organism-based; set-up: time < 24 hr, dose 10 mg/kg, route intraperitoneal; details: in vivo; method in brief: as §1
Mus musculus [21] = test: Toxicity in transgenic mouse at 30 to 100 mg/kg, po assessed as morbidity after 7 days; type: organism-based; set-up: dose 30-100 mg/kg, route oral; details: in vivo, 168 h
Heart [22] = test: Cmax in Swiss-Webster mouse heart assessed per gram of tissue at 10 mg/kg, ip after 24 hrs; type: ADME, organism-based; set-up: dose 10 mg/kg, route intraperitoneal; details: in vivo; method in brief: as §1
Heart [23] = test: Cmax in Swiss-Webster mouse heart assessed per gram of tissue at 10 mg/kg, po after 24 hrs; type: ADME, organism-based; set-up: dose 10 mg/kg, route oral; details: in vivo; method in brief: as §1
[24] = Cytotoxicity against human HepG2(2.2.15) cells after 24 hrs by neutral red assay; type: cell-based
Method in brief: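 2.2.15 cells, RPMI 1640 with 2% FBS, dosed daily for nine consecutive days. Viability was read by neutral red uptake, absorbance of internalized dye at 510, 24 h after the last treatment, three cultures per concentration.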

Brain [25] = test: Cmax in Swiss-Webster mouse brain assessed per gram of tissue at 10 mg/kg, po after 24 hrs; type: ADME, organism-based; set-up: dose 10 mg/kg, route oral; details: in vivo; method in brief: as §1
Lung [26] = test: AUC in Swiss-Webster mouse lung assessed per gram of tissue at 10 mg/kg, ip after 24 hrs; type: ADME, organism-based; set-up: time < 24 hr, dose 10 mg/kg, route intraperitoneal; details: in vivo; method in brief: as §1
[27] = Tmax in Swiss-Webster mouse plasma at 10 mg/kg, po after 24 hrs; type: ADME, organism-based; set-up: dose 10 mg/kg, route oral; method in brief: as §3
HepG2 [28] = test: Drug metabolism in human HepG2 cells assessed as HPMPAp uptake at 10 uM after 24 hrs; type: ADME, cell-based; details: hepg2, 24 h; method in brief: as §2
[29] = Tmax in Swiss-Webster mouse heart at 10 mg/kg, ip after 24 hrs; type: ADME, organism-based; set-up: dose 10 mg/kg, route intraperitoneal; method in brief: as §1
[30] = Tmax in Swiss-Webster mouse plasma at 10 mg/kg, ip after 24 hrs; type: ADME, organism-based; set-up: dose 10 mg/kg, route intraperitoneal; method in brief: as §3
HepG2 [31] = test: Drug metabolism in human HepG2 cells assessed as unidentified metabolite uptake at 10 uM after 48 hrs; type: ADME, cell-based; details: hepg2, 48 h
Kidney [32] = test: Cmax in Swiss-Webster mouse kidney assessed per gram of tissue at 10 mg/kg, po after 24 hrs; type: ADME, organism-based; set-up: dose 10 mg/kg, route oral; details: in vivo; method in brief: as §1
[33] = Tmax in Swiss-Webster mouse heart at 10 mg/kg, po after 24 hrs; type: ADME, organism-based; set-up: dose 10 mg/kg, route oral; method in brief: as §1
Heart [34] = test: AUC in Swiss-Webster mouse heart assessed per gram of tissue at 10 mg/kg, po after 24 hrs; type: ADME, organism-based; set-up: time < 24 hr, dose 10 mg/kg, route oral; details: in vivo; method in brief: as §1
Spleen [35] = test: Cmax in Swiss-Webster mouse spleen assessed per gram of tissue at 10 mg/kg, ip after 24 hrs; type: ADME, organism-based; set-up: dose 10 mg/kg, route intraperitoneal; details: in vivo; method in brief: as §1
Spleen [36] = test: Cmax in Swiss-Webster mouse spleen assessed per gram of tissue at 10 mg/kg, po after 24 hrs; type: ADME, organism-based; set-up: dose 10 mg/kg, route oral; details: in vivo; method in brief: as §1
Hepatitis B virus [37] = test: Antiviral activity against HBV harboring RNA polymerase L180M mutant gene infected in human HuH7 cells assessed as decrease in viral transient transfection after 5 days; details: Huh-7, 5 days
HepG2 [38] = test: Drug metabolism in human HepG2 cells assessed as HPMPA uptake at 10 uM after 48 hrs; type: ADME, cell-based; details: hepg2, 48 h
Lung [39] = test: AUC in Swiss-Webster mouse lung assessed per gram of tissue at 10 mg/kg, po after 24 hrs; type: ADME, organism-based; set-up: time < 24 hr, dose 10 mg/kg, route oral; details: in vivo; method in brief: as §1
Kidney [40] = test: AUC in Swiss-Webster mouse kidney assessed per gram of tissue at 10 mg/kg, ip after 24 hrs; type: ADME, organism-based; set-up: time < 24 hr, dose 10 mg/kg, route intraperitoneal; details: in vivo; method in brief: as §1

Q: With CCCCCCCCCCCCCCCCOCCCOP(=O)(O)CO[C@H](CO)Cn1cnc2c(N)ncnc21 as the compound, how does the AUC (Liver [1]) read?
A: 222.2 nmol·h/g

Q: And the Activity (Mus musculus [2])?
A: Non-toxic

Q: What about the Tmax [3] of the same compound?
A: 1 h

Q: And the EC50 (Hepatitis B virus [4])?
A: 1.2 µM

Q: And the EC90 (Hepatitis B virus [4])?
A: 4 µM

Q: And the Drug uptake (HepG2 [5])?
A: 888 pmol

Q: What about the AUC (Spleen [6]) of the same compound?
A: 3.9 nmol·h/g

Q: What about the AUC (Kidney [7]) of the same compound?
A: 68.8 nmol·h/g

Q: And the Drug uptake (HepG2 [8])?
A: 596 pmol

Q: And the Tmax [9]?
A: 1 h

Q: And the AUC (Brain [10])?
A: 0.98 nmol·h/g

Q: What about the Cmax [11] of the same compound?
A: 1110 nM

Q: And the Cmax (Liver [12])?
A: 21.1 nmol/g

Q: What about the Tmax [13] of the same compound?
A: 1 h

Q: What about the Tmax [14] of the same compound?
A: 1 h

Q: And the EC50 (Hepatitis B virus [15])?
A: > 100 µM

Q: What about the EC90 (Hepatitis B virus [15]) of the same compound?
A: > 100 µM

Q: And the Tmax [16]?
A: 3 h

Q: And the AUC (Liver [17])?
A: 545.1 nmol·h/g

Q: What about the Cmax (Brain [18]) of the same compound?
A: 0.16 nmol/g

Q: And the EC50 (Hepatitis B virus [19])?
A: 0.7 µM

Q: What about the EC90 (Hepatitis B virus [19]) of the same compound?
A: 2.8 µM

Q: And the AUC (Heart [20])?
A: 3.8 nmol·h/g

Q: And the Activity (Mus musculus [21])?
A: Toxic

Q: What about the Cmax (Heart [22]) of the same compound?
A: 0.57 nmol/g

Q: And the Cmax (Heart [23])?
A: 0.2 nmol/g

Q: And the CC50 at 24 h [24]?
A: > 300 µM

Q: And the Cmax (Brain [25])?
A: 0.07 nmol/g

Q: And the AUC (Lung [26])?
A: 21.5 nmol·h/g

Q: And the Tmax [27]?
A: 1 h

Q: What about the Drug uptake (HepG2 [28]) of the same compound?
A: 255 pmol

Q: What about the Tmax [29] of the same compound?
A: 1 h

Q: And the Tmax [30]?
A: 3 h

Q: And the Drug uptake (HepG2 [31])?
A: 402 pmol

Q: And the Cmax (Kidney [32])?
A: 5.07 nmol/g

Q: And the Tmax [33]?
A: 1 h

Q: What about the AUC (Heart [34]) of the same compound?
A: 2.69 nmol·h/g

Q: What about the Cmax (Spleen [35]) of the same compound?
A: 1.58 nmol/g

Q: And the Cmax (Spleen [36])?
A: 0.22 nmol/g

Q: And the EC50 (Hepatitis B virus [37])?
A: 1 µM

Q: What about the EC90 (Hepatitis B virus [37]) of the same compound?
A: 3.5 µM

Q: And the Drug uptake (HepG2 [38])?
A: 393 pmol

Q: What about the AUC (Lung [39]) of the same compound?
A: 12.8 nmol·h/g

Q: And the AUC (Kidney [40])?
A: 195.7 nmol·h/g
